An excerpt weighted towards active compounds, which were near 2.5% of everything screened.
SENP8 block-1: inhibitors of human SENP8 protease; purified SENP8, Z-RLRGG-aminoluciferin cleavage, luminescence; inhibition, % at 10 µM; 330,000 compounds, 1.2% hits; AID 2540; Q96LD8; in the data active = inhibition above about 50%
Target sequence (Q96LD8 whole entry, looked up): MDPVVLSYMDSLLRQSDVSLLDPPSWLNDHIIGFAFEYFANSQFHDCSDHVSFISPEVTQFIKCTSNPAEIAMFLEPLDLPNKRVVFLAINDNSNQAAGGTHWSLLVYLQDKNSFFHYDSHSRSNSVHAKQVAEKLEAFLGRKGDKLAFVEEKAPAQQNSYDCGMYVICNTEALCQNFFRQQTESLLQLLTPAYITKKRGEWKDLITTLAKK
SENP6 block: inhibitors of human SENP6 protease; Q9GZR1; 330,000 compounds, 1.8% hits; inhibition, % at 10 µM; Recombinant SENP6 catalytic domain, aminoluciferin luminescence;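 active = inhibition above about 50% at the single tested dose, limit read from the data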
SENP7 block: inhibitors of human SENP7 protease | Q9BQF6 | recombinant SENP7, Z-RLRGG-aminoluciferin luminescence, 40 min | inhibition, % at 5 µM | 330,000 compounds, 1.5% hits | AID 434973;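 active = inhibition above about 50% at the single test dose, limit read from the data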
SENP1 FRET inh: blocks the human SENP1 SUMO protease catalytic domain; recombinant SENP1 catalytic domain, CyPet-SUMO1-YPet FRET cleavage; inhibition, % at 10 µM; 360,000 compounds, 0.21% hits;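 active = inhibition at least 30% at 10 µM, raw YFP signal under a set limit, fluorescence ratio 0.5 to 1.5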
Target sequence (Q9P0U3 419-644 limits assumed): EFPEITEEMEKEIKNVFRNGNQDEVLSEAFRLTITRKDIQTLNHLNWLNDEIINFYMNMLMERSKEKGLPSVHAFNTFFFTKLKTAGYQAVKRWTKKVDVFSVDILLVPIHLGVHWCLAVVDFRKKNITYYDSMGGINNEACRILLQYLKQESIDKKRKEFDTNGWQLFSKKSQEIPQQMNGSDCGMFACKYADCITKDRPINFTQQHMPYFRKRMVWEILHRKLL
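System: Recombinant human SENP1 catalytic domain, His6-tagged | Incubation: Enzyme reaction for 50 min at room temperature, dark | Medium: Tris pH 8 with BME, BSA, NP40 and catalase | Also added: 25 nM SUMO1 FRET substrate | Compound: 10 µM single point, 0.5% DMSO | Measured by: FRET fluorescence in CFP and YFP emission channels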
SENP8 block-2: blocks human SENP8 cleavage of Nedd8 substrate; Q96LD8; inhibition, % at 20 µM; recombinant SENP8, Nedd8 substrate fluorescence; AID 602440; 360,000 compounds, 0.64% hits; in the data active = inhibition mostly above about 40%, no sharp cut-off; inactive = mostly below about 27%
SENP8 confirm: confirmation of human SENP8 protease inhibitors | shares compounds with SENP7 block | Recombinant SENP8, Z-RLRGG-aminoluciferin luminescence, 60 min | inhibition, % at 12.5 µM | 6,200 compounds, 40% hits | AID 488912;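 active = mean inhibition across replicates above about 50%, limit read from the data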
SENP6 conf: confirmation of human SENP6 protease inhibitors; shares compounds with SENP7 block; recombinant SENP6, Z-RLRGG-aminoluciferin luminescence; inhibition, % at 12.5 µM; 6,200 compounds, 58% hits; AID 488915
SENP7 confirm: human SENP7 inhibition, confirmed. shares compounds with SENP7 block. recombinant SENP7, Z-RLRGG-aminoluciferin luminescence, 40 min. inhibition, % at 12.5 µM. 6,200 compounds, 69% hits
Casp3 SENP sel: selectivity test for SENP inhibitors: human caspase-3 inhibition; shares compounds with SENP7 block; purified caspase-3, Z-DEVD-aminoluciferin luminescence, 60 min; inhibition, % at 12.5 µM; 6,200 compounds, 60% hits; AID 488918;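 active = mean inhibition above about 50%, limit read from the data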
Target sequence (P42574 28-227 limits assumed): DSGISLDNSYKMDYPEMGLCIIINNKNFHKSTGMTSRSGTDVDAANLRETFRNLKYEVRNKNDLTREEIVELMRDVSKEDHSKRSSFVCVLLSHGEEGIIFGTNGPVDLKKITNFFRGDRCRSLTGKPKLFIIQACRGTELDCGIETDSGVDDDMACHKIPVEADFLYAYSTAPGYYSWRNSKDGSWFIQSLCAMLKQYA
SENP luc ctr: counter-screen for SENP inhibitors: luminescence interference; shares compounds with SENP7 block; Pre-incubated SENP8/Z-RLRGG-aminoluciferin, luciferase luminescence interference; inhibition, % at 12.5 µM; 6,200 compounds, 39% hits; AID 488919;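 active = mean inhibition above about 50% when retested at one dose, limit read from the data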
Of the large screens only hits and unclear results are named; the others gave an inactive call (follow-up assays come after a bar, where shown); ! = a repeat was not active.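 The calls were made as follows, unless noted: active = mean inhibition above about 50% in the one-dose retest (limit read from the data); inactive = the rest.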

CC(C)Oc1cccc(NC(=O)C2(C)CCN2C(C)C)c1 (centres undefined)	none (no result: SENP8 block-1, SENP6 block, SENP7 block)
O=C(/C=C/Nc1ccc(S(=O)(=O)Nc2ncccn2)cc1)c1cccs1	none
CCOc1ccc2nc(S(=O)(=O)NC(=O)C3(C)CCN3C(=O)c3cc(C)n(C)n3)sc2c1 (centres undefined)	none (no result: SENP8 block-1, SENP6 block, SENP7 block)
COc1ccc(CN=C(C)c2c(C(F)(F)F)[nH]n(-c3nc4ccccc4s3)c2=O)cc1	SENP6 block 85, SENP7 block 91 | SENP8 confirm inactive | SENP6 conf inactive | SENP7 confirm inactive | Casp3 SENP sel 50 | SENP luc ctr 54
CCOC(=O)N=Nc1c(O)n(CC(=O)OC)c2ccccc12	none
C=CCSc1nnc(-c2ccc(Cl)cc2Cl)o1	SENP6 block 59.6, SENP7 block 56.6 | SENP8 confirm inactive | SENP6 conf inactive | SENP7 confirm 77.4 | Casp3 SENP sel 55.9 | SENP luc ctr inactive
COCCNC(=O)C1(C)CCCN(C(=O)c2cc(C)on2)C1 (centres undefined)	none (no result: SENP8 block-1, SENP6 block, SENP7 block)
Cc1cc(N(C)C)ccc1N=Nc1ccc2ncccc2c1	SENP8 block-1 92, SENP6 block 92, SENP7 block 96 | SENP8 confirm 90 | SENP6 conf 96 | SENP7 confirm inactive | Casp3 SENP sel inactive | SENP luc ctr 56
c1ccc(-c2noc(-c3cccnc3)n2)cc1	SENP8 block-1 58.2, SENP6 block 76.0 | SENP8 confirm inactive | SENP6 conf 60.3 | SENP7 confirm 88.2 | Casp3 SENP sel 77.4 | SENP luc ctr inactive
Cc1ccc(CNC2CCCCC2)s1	none
CCOCCCNC1=C(Cl)C(=O)c2ccccc2C1=O	SENP6 block 75, SENP7 block 54, SENP8 block-2 47 | SENP8 confirm inactive | SENP6 conf inactive | SENP7 confirm inactive | Casp3 SENP sel inactive | SENP luc ctr inactive
CC(=O)Nc1ccc(N/C=C/C(=O)c2ccccc2)cc1	SENP8 block-1 50.4, SENP6 block 70.2, SENP7 block 54.6 | SENP8 confirm inactive | SENP6 conf 66.0 | SENP7 confirm 90.4 | Casp3 SENP sel 78.2 | SENP luc ctr inactive
COc1ccc(/C=N/n2c(C)nc3ccccc3c2=O)cc1	none
COc1ccc(S(=O)(=O)N2CCCOC2CNC(=O)C(=O)NCc2ccccn2)cc1 (centres undefined)	none
Cc1ccsc1C(=O)NC1CCCN(Cc2ccc(Cl)cc2)C1 (centres undefined)	none
CCSc1ccc(-c2ccc(C)cc2)nn1	none (no result: SENP8 block-1, SENP6 block, SENP7 block)
OCC1(CCc2ccccc2)CCN(Cc2cccn2-c2cccnc2)CC1	none
O=C(O)COn1c(-c2ccccc2)nc2ccc([N+](=O)[O-])cc21	SENP8 block-1 70.2, SENP6 block 82.1, SENP7 block 88.1 | SENP8 confirm inactive | SENP6 conf inactive | SENP7 confirm inactive | Casp3 SENP sel 52.9 | SENP luc ctr 55.8
CCCN(CC1CC1)c1nc(N)c2c(N)nc(OC)cc2c1C#N	SENP8 block-1 80, SENP6 block 82 | SENP8 confirm inactive | SENP6 conf inactive | SENP7 confirm inactive | Casp3 SENP sel inactive | SENP luc ctr inactive
COC(=O)c1ccccc1NC1=C/C(=N\S(=O)(=O)c2cccs2)c2ccccc2C1=O	SENP8 block-1 89, SENP6 block 63, SENP7 block 52, SENP8 block-2 53! | SENP8 confirm inactive | SENP6 conf 64 | SENP7 confirm inactive | Casp3 SENP sel inactive | SENP luc ctr inactive
CCOc1ccc(N=Cc2c(O)c3ccccc3oc2=O)cc1	SENP8 block-1 83, SENP6 block 91, SENP7 block 93 | SENP8 confirm inactive | SENP6 conf inactive | SENP7 confirm 56 | Casp3 SENP sel inactive | SENP luc ctr inactive
Cn1c(CNc2ccc(Br)cc2)nc2ccccc21	SENP8 block-1 59, SENP6 block 70, SENP7 block 72 | SENP8 confirm inactive | SENP6 conf 63 | SENP7 confirm 87 | Casp3 SENP sel 63 | SENP luc ctr 70
Cc1nc2ccccc2c(=O)n1NC(=O)COc1ccccc1	SENP7 block 57 | SENP8 confirm inactive | SENP6 conf inactive | SENP7 confirm inactive | Casp3 SENP sel inactive | SENP luc ctr inactive
C/C(=N/NC(=O)c1cccs1)c1c(C)[nH]n(-c2nc3ccccc3s2)c1=O	SENP8 block-1 93, SENP6 block 97, SENP7 block 99 | SENP8 confirm 90 | SENP6 conf 81 | SENP7 confirm 94 | Casp3 SENP sel 98 | SENP luc ctr 66
CSc1ccc(C2NN=C(c3ccccc3)S2)cc1 (centres undefined)	SENP8 block-1 93, SENP6 block 92, SENP7 block 99 | SENP8 confirm 52 | SENP6 conf 53 | SENP7 confirm inactive | Casp3 SENP sel 60 | SENP luc ctr inactive
O=C1c2cccc3c2C2(O)c4c1cccc4C(=O)c1cccc(c12)C3=O	none (no result: SENP8 block-1, SENP6 block, SENP7 block)
CC(C)CCN1C(=O)c2ccccc2C1c1nnnn1C(C)C (centres undefined)	none (no result: SENP8 block-1, SENP6 block, SENP7 block)
CC(Nc1ccc(Br)cc1)C(=O)NC(=O)NC1CCCCC1 (centres undefined)	none (no result: SENP8 block-1, SENP6 block, SENP7 block)
Cc1cccc(C)c1Nc1nc2ccccc2o1	none
O=C(Nc1cc([N+](=O)[O-])ccc1O)c1cccc([N+](=O)[O-])c1	SENP8 block-1 69, SENP6 block 83, SENP7 block 67 | SENP8 confirm 85 | SENP6 conf 83 | SENP7 confirm 97 | Casp3 SENP sel 86 | SENP luc ctr 70
C(=N\Nc1ccccn1)/c1c[nH]c2ccccc12	none
Cc1ccc(Cl)cc1-c1cc(C(=O)NCc2cc(C(F)(F)F)cc(C(F)(F)F)c2)[nH]n1	none (no result: SENP8 block-1, SENP6 block, SENP7 block)
O=C(Nc1cccc(F)c1)Nc1ccccn1	SENP6 block 58 | SENP8 confirm inactive | SENP6 conf inactive | SENP7 confirm 75 | Casp3 SENP sel 54 | SENP luc ctr inactive
O=C(Nc1cccnc1)c1cc(-c2ccc(F)cc2)on1	SENP8 block-1 56.3, SENP6 block 64.0, SENP7 block 76.5 | SENP8 confirm inactive | SENP6 conf inactive | SENP7 confirm inactive | Casp3 SENP sel inactive | SENP luc ctr inactive
Cc1ccc2oc(C(=O)Nc3nonc3C)c(C)c2c1	none
CCNC(=S)NNC(=O)c1cc(-c2cccc(C)c2)nc2ccccc12	SENP8 block-1 81, SENP6 block 85, SENP7 block 72 | SENP8 confirm 90 | SENP6 conf 90 | SENP7 confirm 98 | Casp3 SENP sel 96 | SENP luc ctr 92
CCN1C(=O)/C(=C\N2CCCc3ccccc32)SC1=S	none

Assay outcomes: PubChem, Sanford-Burnham Center for Chemical Genomics
